Screening results from PubChem BioAssay.
C2C12 statin = protects C2C12 myotubes from simvastatin toxicity; ATP luminescence, 48 h; scaled: DMSO 0, geranylgeraniol control 100; rescue of ATP level, % at 7.49 µM; 330,000 compounds, 0.78% hits; AID 602340;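 active = mean ATP rescue above about 67%, or every replicate alone reaching that limit, limit read from the data, passing the limit was not always enough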;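 note: myotubes were challenged with 10 µM simvastatin during compound exposure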
A3A deaminase = human APOBEC3A DNA deaminase inhibition; P31941; 330,000 compounds, 0.41% hits; AID 493011; recombinant A3A, FAM/TAMRA ssDNA deamination fluorescence; inhibition, % at 20 µM;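 active = at least 40% inhibition at 20 µM here, with at most 30% in a related deaminase screen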;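 note: plate controls were A3A with DMSO for no effect and wells lacking A3A enzyme for full effect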
Mot1-301 SUMO = SUMOylation pathway inhibition by Mot1-301 growth rescue. S. cerevisiae Mot1-301 growth rescue, ATP luminescence, 38.5C; percent above DMSO median, 100 means doubled. growth rescue, % at 18.8 µM. 320,000 compounds, 1% hits;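 active = every valid replicate shows activation above 250% relative to neutral control wells; inactive = the rest, any valid replicate at or below 250%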;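 note: OY570 slx delta 5 strain wells were the positive control but not used for scaling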
ARFGAP1 inhibitor = rat ARFGAP1 inhibition; Q62848; Arfgap1-stimulated ARF1 GTP hydrolysis, GDP FP detection; inhibition, % at 16.5 µM; 360,000 compounds, 0.26% hits;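 active = inhibition above a per-plate limit, mean inhibition of low control wells plus 3 SD, cut at about 25% in these data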;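 note: 0% = DMSO wells with enzyme and 100% = wells lacking Arfgap1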
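Material: rat Arfgap1 GAP domain (His6, aa 1-136), purified enzyme. Also added: human ARF1(Δ1-17)-GTP substrate. Compound dosing: 16.5 µM single point, 1.26% DMSO. Timing: enzyme reaction 120 min at 25 °C after 20 min preincubation. Signal: GDP detection by fluorescence polarization. Read-out basis: percent inhibition of GAP-stimulated GDP formation, scaled between DMSO and no-Arfgap1 medians.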
APOBEC3G inh = inhibitors of human APOBEC3G DNA deaminase; 330,000 compounds, 0.28% hits; AID 493012; Q9HC16; inhibition, % at 20 µM; recombinant A3G, ssDNA deamination FAM/TAMRA fluorescence;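 active = inhibition of at least 40% at 20 µM, with no more than 30% in the related APOBEC3A deaminase screen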;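 note: plate controls were DMSO wells with A3G for no effect and wells lacking A3G enzyme for full effect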
Target sequence (Q9HC16 whole entry, looked up): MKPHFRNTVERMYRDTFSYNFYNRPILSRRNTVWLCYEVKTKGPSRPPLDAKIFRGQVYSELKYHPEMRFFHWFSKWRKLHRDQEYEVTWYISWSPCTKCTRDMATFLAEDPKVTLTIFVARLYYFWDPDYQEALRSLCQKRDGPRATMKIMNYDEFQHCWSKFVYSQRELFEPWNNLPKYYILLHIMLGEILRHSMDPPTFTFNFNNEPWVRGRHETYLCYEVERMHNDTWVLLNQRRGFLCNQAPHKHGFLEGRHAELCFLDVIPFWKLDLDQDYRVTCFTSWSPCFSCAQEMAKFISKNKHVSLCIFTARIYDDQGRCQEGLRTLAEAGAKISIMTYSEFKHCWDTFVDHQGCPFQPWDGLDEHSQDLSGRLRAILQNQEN
ASAP1 inh = blocks human ASAP1-stimulated Arf1 GTP hydrolysis; Q9ULH1; GDP FP detection; inhibition, % at 16.5 µM; 360,000 compounds, 0.19% hits; in the data active = inhibition above about 25%;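 note: 0% = vehicle with enzyme and substrate and 100% = no enzyme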
APOBEC3G confirm = confirmation of human APOBEC3G DNA deaminase inhibitors | shares compounds with APOBEC3G inh | recombinant A3G ssDNA deaminase, UDG/FAM-TAMRA fluorescence | inhibition, % at 20 µM | 890 compounds, 72% hits | AID 493152;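 active = inhibition reaching a set limit in any replicate at 20 µM, the limit being 80% of the first screen's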
UDG A3G counter = inhibits E. coli UDG, flagging false APOBEC3G inhibitors | shares compounds with APOBEC3G inh | UDG counterscreen, FAM/TAMRA oligo fluorescence | inhibition, % at 20 µM | 710 tested, under 10 active;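 active = compounds giving 40% or more inhibition at 20 µM in any one of the three replicates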;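 note: plate controls were DMSO wells with UDG and oligo for no effect and DMSO wells lacking both for full effect; inhibitors lower the FAM signal released by uracil excision and alkaline cleavage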
Target sequence (P12295 whole entry, looked up): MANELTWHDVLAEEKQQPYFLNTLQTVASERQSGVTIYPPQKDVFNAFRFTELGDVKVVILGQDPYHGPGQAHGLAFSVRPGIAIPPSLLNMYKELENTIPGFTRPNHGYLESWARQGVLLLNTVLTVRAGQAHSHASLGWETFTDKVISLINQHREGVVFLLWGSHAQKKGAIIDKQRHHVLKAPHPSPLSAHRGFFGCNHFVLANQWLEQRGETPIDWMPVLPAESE
ASAP1 GAP conf = confirmation of human ASAP1 inhibitors; AID 624431; inhibition, % at 16.5 µM; 620 compounds, 37% hits; shares compounds with ASAP1 inh; ASAP1-stimulated Arf1 GTPase, GDP fluorescence polarization;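 active = mean inhibition over triplicates exceeds the hit threshold derived for the earlier primary screening run, cut at about 25% in these data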
The depositor's hits bear a star; . = not tested or not shown. A selection: hits, their analogues and other compounds. The true share with any hit is near 2.1%.

SMILES	C2C12 statin	A3A deaminase	Mot1-301 SUMO	ARFGAP1 inhibitor	APOBEC3G inh	ASAP1 inh	ASAP1 GAP conf	others
C[C@@H]1CN([C@@H](C)CO)C(=O)Cc2cc(NC(=O)Nc3ccccc3)ccc2O[C@H]1CN(C)C(=O)Nc1cccc2ccccc12	38	.	.	.	.	.	.
CC(=O)Nc1ccc(Nc2nccc(C)n2)cc1	-8	.	.	8	.	2	.
O=[N+]([O-])c1cc(C(F)(F)F)ccc1NCCc1c[nH]c2ccc(O)cc12	18	-3	-2	3	0	26*	12
C[C@H]1CN([C@@H](C)CO)C(=O)c2cccc(NC(=O)c3cnccn3)c2O[C@H]1CN(C)CC1CCCCC1	-7	.	.	.	.	.	.
O=C(NC1CCCCCC1)C(=S)N1CCOCC1	.	5	-10	2	54*	-4	.	APOBEC3G confirm=44*;UDG A3G counter=1
O=C(Nc1ccccc1Cl)N1CCN(c2ccc3nnc(-c4ccc(F)cc4)n3n2)CC1	27	4	0	-11	-3	0	.
CO[C@@H]1CN(C)C(=O)c2ccc(NC(=O)C3CCC3)cc2OC[C@H](C)N(Cc2ccc(F)cc2)C[C@@H]1C	16	.	.	.	.	.	.
O=c1c(=Nc2ccccc2O)c(=O)c2ccccc12	.	-4	-6	9	-10	28*	8
Cn1c(C(=O)NCCC2=CCCCC2)cc2c(=O)n3ccccc3nc21	-3	4	315	-18	4	9	.
C[C@@H]1CN([C@H](C)CO)C(=O)c2cc(/C=C/c3ccccc3)cnc2O[C@H]1CN(C)C(=O)Cc1cccnc1	-3	.	.	.	.	.	.
Cc1cc(OCC(=O)Nc2ccc(N3CCCC3)cc2)cc(C)c1Cl	9	-3	-7	1	-6	25*	7
O=C(CSc1ccc([N+](=O)[O-])cc1)Nc1cccc(S(=O)(=O)Nc2ccccc2F)c1	.	-3	13	16	44*	17	.	APOBEC3G confirm=23*;UDG A3G counter=-5
O=C(Nc1ccc(Cn2cccn2)cc1)c1ccc(COc2cccc(Br)c2)cc1	6	-1	216	20	0	29*	7
COc1ccc(/C=C2\C(=O)NC(=S)N2C(=O)c2ccc(F)cc2)cc1	.	.	6	-11	.	25*	7
COc1ccc(N2C(=O)/C(=C/c3cccs3)NC2=S)cc1	.	1	-2	10	60*	-5	.	APOBEC3G confirm=39*;UDG A3G counter=4
O=C(Nc1ccccc1F)NC1CCN(Cc2nnnn2Cc2ccc(F)cc2)CC1	1	-1	6	6	-5	10	.
COc1ccccc1NC(=O)N[C@@H]1CC[C@H](CCNC(=O)Cc2ccccn2)O[C@@H]1CO	-4	.	.	.	.	.	.
C[C@@H]1CN([C@@H](C)CO)C(=O)c2cccc(NC(=O)c3ccc(-c4nccs4)cc3)c2O[C@H]1CN(C)C	8	.	.	.	.	.	.
COc1ccccc1-c1n[nH]c(=S)n1-c1ccccc1	.	1	-5	-3	40*	-1	.	APOBEC3G confirm=69*;UDG A3G counter=-3
O=C(N[C@H]1CC[C@@H](CCNS(=O)(=O)c2ccc(F)cc2)O[C@H]1CO)C1CCOCC1	-13	.	.	.	.	.	.
O=C(CNC(=O)c1ccc(F)cc1)Nc1ccccc1C(F)(F)F	.	2	3	-11	-5	25*	1
O=C(N[C@H]1CC[C@H](CC(=O)N2CCOCC2)O[C@H]1CO)c1ccc2c(c1)OCO2	2	.	.	.	.	.	.
Cc1c(C(=O)N2CCN(C)CC2)oc2c1C(=O)CC(C)(C)C2	-5	0	26	9	-2	0	.
Cn1nc(C(C)(C)C)c([N+](=O)[O-])c1C(=O)N1CCOCC1	-7	-2	10	-6	0	1	.
O=C(C[C@H]1CC[C@@H]2[C@H](COC[C@H](O)CN2S(=O)(=O)c2cccc(F)c2)O1)NC1CCC1	-8	.	.	.	.	.	.
SMILES	C2C12 statin	A3A deaminase	Mot1-301 SUMO	ARFGAP1 inhibitor	APOBEC3G inh	ASAP1 inh	ASAP1 GAP conf	others
CSc1nc2c(c(=O)[nH]c(=O)n2C)n1Cc1ccc(Cl)cc1	24	1	-18	-1	53*	2	.	APOBEC3G confirm=56*;UDG A3G counter=-3
O=C(CNC(=O)c1ccccc1O)N/N=C/c1cc(Br)ccc1OC(=O)/C=C/c1ccco1	.	1	-10	21	-2	26*	19
COc1ccc(/C=N/n2c(-c3cc(C)[nH]n3)n[nH]c2=S)cc1OC	.	-1	-10	6	43*	1	.	APOBEC3G confirm=63*;UDG A3G counter=0
S=c1[nH]nc(C2CCCCC2)n1/N=C/c1ccncc1	.	-3	12	4	48*	15	.	APOBEC3G confirm=68*;UDG A3G counter=-4
N=c1sccn1CC(=O)Nc1ccc(S(N)(=O)=O)cc1	56	-6	-10	2	-5	-1	.
CCCCn1c(-c2csc(CCC)c2)n[nH]c1=S	.	.	-9	-14	.	-12	.
O=[N+]([O-])c1cccc(-c2cc(-c3cc(Br)ccc3O)[nH]n2)c1	-56	0	152	21	0	25*	17
O=C(Nc1ccc(F)c(Cl)c1)c1ccc2c(=O)n3c(nc2c1)CCCCC3	-4	-1	166	-1	-3	-2	.
CCN(CC)CCCN(Cc1cc2cc(OC)ccc2[nH]c1=O)C(=O)Nc1ccccc1	.	8	12	.	-2	.	.
CCN(C(=S)NCc1ccccc1)c1cccc2ccccc12	3	-5	-19	0	-7	25*	2
COc1ccc(NS(=O)(=O)c2ccc(NC(=S)NC(=O)C(C)C)cc2)cc1	-10	-1	9	2	5	31*	11
COc1cccc(CN(CC(=O)NCC2CCCO2)C(=O)CCC(=O)Nc2cc(C)on2)c1 (centres undefined)	.	-3	.	-16	-3	-7	.
CCOC(=O)C1CCCN(C(=O)Cn2sc3nc(C)cc(C)c3c2=O)C1 (centres undefined)	-2	-5	-3	.	50*	.	.	APOBEC3G confirm=78*;UDG A3G counter=-4
S=C(c1ccc(-c2ccccc2Cl)o1)N1CCOCC1	78*	-2	67	.	61*	.	.	APOBEC3G confirm=55*;UDG A3G counter=-7
CC(=O)C1C(c2ccc(C)cc2)c2c(n[nH]c2C)CC1(C)O (centres undefined)	12	1	-7	-10	-3	43*	1
C[C@H](NC(N)=O)C(=O)Nc1ccc(N2CCOCC2)c(S(=O)(=O)Nc2ccc(Cl)cc2)c1	3	-2	.	-12	46*	12	.	APOBEC3G confirm=30*;UDG A3G counter=3
